For series [1], the target named is Calcium release-activated calcium channel protein 1 (Homo sapiens) (UniProt Q96D31). Kind of series: Antagonist activity at human ORAI1 expressed in HEK293T cells assessed as […]-induced inwardly rectifying current at 90 uM and -120 mV by whole cell patch-clamp method relative to control. Format: cell-based. More on the design: scale not given: the % may be the effect or the level left.

The target in series [2] is Transient receptor potential cation channel subfamily V member 1 (Homo sapiens) (UniProt Q8NER1). Kind of series: Antagonist activity at human TRPV1 expressed in HEK293T cells assessed as capsaicin-induced inward transient currents at 90 uM and -60 mV by whole cell patch-clamp method relative to control. Format: cell-based. More on the design: scale not given: the % may be the effect or the level left. In outline: (§1)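 Whole-cell patch clamp, with TRPV1 current evoked by 1 μM capsaicin. Current was compared before and after 90 μM test agent using mean I−V curves, read at −60 mV. Remaining current was normalized to the steady-state peak current before treatment (100%), reported as mean ± SEM, n = 3–6.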
Sequence of Transient receptor potential cation channel subfamily V member 1 (Homo sapiens) (Q8NER1 whole entry): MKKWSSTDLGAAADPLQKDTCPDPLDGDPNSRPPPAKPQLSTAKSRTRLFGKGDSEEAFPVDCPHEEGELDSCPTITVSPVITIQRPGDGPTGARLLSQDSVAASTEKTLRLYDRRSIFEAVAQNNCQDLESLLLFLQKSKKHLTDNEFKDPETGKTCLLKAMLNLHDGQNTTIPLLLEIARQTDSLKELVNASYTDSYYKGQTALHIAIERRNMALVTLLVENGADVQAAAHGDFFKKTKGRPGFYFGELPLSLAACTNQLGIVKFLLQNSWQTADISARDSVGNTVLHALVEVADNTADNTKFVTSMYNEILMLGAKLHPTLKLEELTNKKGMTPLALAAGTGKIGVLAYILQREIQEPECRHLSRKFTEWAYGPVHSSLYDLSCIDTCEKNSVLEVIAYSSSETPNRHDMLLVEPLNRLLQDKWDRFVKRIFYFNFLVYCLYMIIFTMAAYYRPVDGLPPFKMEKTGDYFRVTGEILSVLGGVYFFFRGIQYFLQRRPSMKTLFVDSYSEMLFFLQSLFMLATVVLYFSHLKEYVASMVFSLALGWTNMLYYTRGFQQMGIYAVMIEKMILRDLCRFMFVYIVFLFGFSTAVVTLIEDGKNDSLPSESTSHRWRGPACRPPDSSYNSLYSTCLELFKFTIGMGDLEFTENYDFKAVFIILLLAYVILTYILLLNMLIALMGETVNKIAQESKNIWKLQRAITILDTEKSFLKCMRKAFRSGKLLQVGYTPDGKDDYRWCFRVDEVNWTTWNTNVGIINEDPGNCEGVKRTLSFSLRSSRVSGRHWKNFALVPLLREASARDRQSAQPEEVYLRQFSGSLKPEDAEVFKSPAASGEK

The test system of series [3] is B16-F10. Kind of series: Cytotoxicity in mouse B16F10 cells at <3 ug/ml measured after 48 hrs by MTT assay. It is filed as cell-based. As to conditions: b16-f10, 48 h.
The species entered for series [4] is Homo sapiens. Kind of series: Inhibition of SOCE signalling in human Jurkat-T cells assessed as reduction in alpha-CD3 induced cytoplasmic calcium concentration at 30 uM measured at every 2 sec interval by Fura-2 dye based fluorimetric analysis. It is filed as cell-based. More on the design: scale not given: the % may be the effect or the level left.
Series [5] has as its target Calcium release-activated calcium channel protein 1 (Homo sapiens) (UniProt Q96D31). Kind of series: Antagonist activity at human ORAI1 expressed in HEK293T cells assessed as inhibition of […]-induced inwardly rectifying current at 90 uM and -120 mV by whole cell patch-clamp method relative to control. Format: cell-based.
For series [6], the species on record is Homo sapiens. Kind of series: Inhibition of SOCE signalling in human Jurkat-T cells assessed as reduction in alpha-CD3 induced cytoplasmic calcium concentration measured at every 2 sec interval by Fura-2 dye based fluorimetric analysis. It is filed as cell-based.
The target in series [7] is Calcium release-activated calcium channel protein 1 (Homo sapiens) (UniProt Q96D31). Kind of series: Antagonist activity at human ORAI1 expressed in HEK293T cells assessed as inhibition of […] induced inwardly rectifying current at 30 uM and -120 mV by whole cell patch-clamp method. Format: cell-based.
Series [8] has as its system B16-F10. Kind of series: Inhibition of UV-induced melanogenesis in mouse B16F10 cells assessed as reduction in melanin level pretreated with compound prior to UVB exposure measured after 48 hrs by spectrophotometric method. Format: functional, cell-based. Put shortly: (§2)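 B16F10 murine melanoma cells were pretreated with test agent (7.5 or 15 μg/mL; reference ORAI1 inhibitor 3 μg/mL) before UVB exposure. Melanin content was measured 48 h later.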

Series [9] has as its system B16-F10. Kind of series: Inhibition of UV-induced melanogenesis in mouse B16F10 cells assessed as reduction in melanin level pretreated at 7.5 ug/ml prior to UVB exposure measured after 48 hrs by spectrophotometric method. It is filed as functional. More on the design: scale not given: the % may be the effect or the level left. Put shortly:
as §2

The target of series [10] is Calcium release-activated calcium channel protein 1 (Homo sapiens) (UniProt Q96D31). Kind of series: Antagonist activity at human ORAI1 expressed in HEK293T cells assessed as inhibition of […]-induced inwardly rectifying current at -120 mV by whole cell patch-clamp method. Format: cell-based.
Series [11] has as its system B16-F10. Kind of series: Cytotoxicity in mouse B16F10 cells at <15 ug/ml measured after 48 hrs by MTT assay. It is filed as cell-based. As to conditions: b16-f10, 48 h.
Series [12] deals with B16-F10. Kind of series: Inhibition of UV-induced melanogenesis in mouse B16F10 cells assessed as reduction in melanin level pretreated at 15 ug/ml prior to UVB exposure measured after 48 hrs by spectrophotometric method. Format: functional. More on the design: scale not given: the % may be the effect or the level left. In outline:
as §2

Series [13] deals with Transient receptor potential cation channel subfamily V member 1 (Homo sapiens) (UniProt Q8NER1). Kind of series: Antagonist activity at human TRPV1 expressed in HEK293T cells assessed as inhibition of capsaicin-induced inward transient currents at 90 uM and -60 mV by whole cell patch-clamp method relative to control. It is filed as cell-based. Put shortly: as §1
Series [14] is filed under the species Homo sapiens. Kind of series: Inhibition of SOCE signalling in human Jurkat-T cells assessed as reduction in alpha-CD3 induced cytoplasmic calcium concentration at 50 uM measured at every 2 sec interval by Fura-2 dye based fluorimetric analysis. More on the design: scale not given: the % may be the effect or the level left. It is filed as cell-based.
Series [15] has as its target Calcium release-activated calcium channel protein 1 (Homo sapiens) (UniProt Q96D31). Kind of series: Antagonist activity at human ORAI1 expressed in HEK293T cells assessed as inhibition of […]-induced inwardly rectifying current at 10 uM and -120 mV by whole cell patch-clamp method. Format: cell-based.
For series [16], the species on record is Homo sapiens. Kind of series: Inhibition of SOCE signalling in human Jurkat-T cells assessed as reduction in alpha-CD3 induced cytoplasmic calcium concentration at 10 uM measured at every 2 sec interval by Fura-2 dye based fluorimetric analysis. Details: scale not given: the % may be the effect or the level left. It is filed as cell-based.

The structures appear in SMILES notation.

Sequence of Calcium release-activated calcium channel protein 1 (Homo sapiens) (Q96D31 whole entry, looked up): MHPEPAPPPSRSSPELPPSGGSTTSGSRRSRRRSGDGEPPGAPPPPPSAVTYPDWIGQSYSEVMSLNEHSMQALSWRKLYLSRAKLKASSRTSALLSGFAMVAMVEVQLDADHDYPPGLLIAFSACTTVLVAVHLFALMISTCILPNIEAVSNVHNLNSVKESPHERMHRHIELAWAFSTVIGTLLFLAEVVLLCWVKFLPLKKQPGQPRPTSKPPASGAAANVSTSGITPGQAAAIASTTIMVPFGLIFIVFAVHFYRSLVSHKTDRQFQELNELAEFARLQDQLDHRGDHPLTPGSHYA

With `C=C(C)[C@@H]1CCC2=CC(=O)C[C@@H](C)[C@]2(C)C1`, the Activity in series [1] amounted to 53%; in series [2], 176%.

Regarding `C=C1C2CCC(C2)C1(C)C` (centres undefined), the Activity was 79% in series [1] and 115% in series [2].

As for `Cc1nnsc1C(=O)Nc1ccc(-n2nc(C(F)(F)F)cc2C(F)(F)F)cc1`, the Activity result in series [3] was “Non-Toxic”.

Consider `C=C1CC[C@H]2O[C@]2(C)CC[C@@H]2[C@@H]1CC2(C)C`, for which the Activity in [1] was found to be 44%; in [2], 45%.

Consider `C=C(C)[C@@H]1CCC2=CCC[C@@H](C)[C@]2(C)C1`, for which the Activity in [4] is 75%; in [6], “Dose-dependent effect”; in [8], “Dose-dependent effect”; in [9] it was 94.82%; in series [1], 5%; in series [11], “Non-Toxic”. Also, the Activity was 82.66% in series [12], 85% in [14], 31% in [2] and 53% in series [16]. Also, the inhibition in series [5] was 94 to 95%; in series [7] it was 45%; in series [10], “Dose-dependent effect”; in [13], 69%; in series [15] it was 13%.

As to `C=C(C)[C@@H]1CC[C@@]2(C)CCC(=O)C(C)=C2C1`, the Activity in series [1] worked out at 50%; in series [2], 94%.

For the origin of these results see ChEMBL document CHEMBL4477174, “Valencene from the Rhizomes of Cyperus rotundus Inhibits Skin Photoaging-Related Ion Channels and UV-Induced Melanogenesis in B16F10 Melanoma Cells” (J Nat Prod, 2016).
